From ChEMBL document CHEMBL1123899, “Nucleic acid related compounds. 51. Synthesis and biological properties of sugar-modified analogues of the nucleoside antibiotics tubercidin, toyocamycin, sangivamycin, and formycin” (1987)
Converted amounts (≈) assume the structure as drawn.

What was measured:
[1] = test system: HeLa; experiment: Minimum cytotoxic concentration required to cause a microscopically detectable alteration of normal cell morphology in Hela cells; assay type: functional, Homo sapiens
Summary of the method: (§1)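 Cytotoxicity read microscopically as the minimum concentration producing a detectable alteration of normal cell morphology, in PRK, HeLa or Vero cell cultures. Average of two to three separate experiments.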

[2] = test system: Human respirovirus 3; experiment: Minimum inhibitory concentration required to reduce parainfluenza type 3 induced cytopathogenicity by 50%; assay type: functional
[3] = test system: Measles morbillivirus; experiment: Minimum inhibitory concentration required to reduce measles virus induced cytopathogenicity by 50%; assay type: functional
[4] = test system: Human alphaherpesvirus 2; experiment: Minimum inhibitory concentration required to reduce Herpes simplex virus type 2 (HSV-2 strain G) induced cytopathogenicity by 50%; assay type: functional
[5] = test system: Sindbis virus; experiment: Minimum inhibitory concentration required to reduce sindbis virus induced cytopathogenicity by 50%; assay type: functional
[6] = test system: Human alphaherpesvirus 1; experiment: Minimum inhibitory concentration required to reduce Herpes simplex virus type 1 (HSV-1, strain KOS) induced cytopathogenicity by 50%; assay type: functional
[7] = test system: L1210; experiment: Inhibition of murine leukemia L1210 cell growth; assay type: functional; conditions: Mus musculus
Summary of the method: (§2)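 Murine L1210 leukemia cells; MIC50 is the concentration reducing cell growth, or incorporation of [methyl-3H]dThd into TCA-insoluble material (DNA synthesis), by 50%. Average of at least three separate experiments.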

[8] = test system: Vesicular stomatitis virus; experiment: Minimum inhibitory concentration required to reduce Vesicular stomatitis virus (VSV) induced cytopathogenicity by 50%; assay type: functional
[9] = test system: L1210; experiment: Minimum inhibitory concentration required to reduce incorporation of [methyl-3H]dThd into TCA-insoluble material from murine leukemia L1210 cells; assay type: functional; conditions: Mus musculus; summary of the method: as §2
[10] = test system: Poliovirus 1; experiment: Minimum inhibitory concentration required to reduce Polio virus type 1 induced cytopathogenicity by 50%; assay type: functional; conditions: Enterovirus C
[11] = test system: Vero; experiment: Minimum cytotoxic concentration required to cause a microscopically detectable alteration of normal cell morphology in Vero cells; assay type: functional, Chlorocebus sabaeus; summary of the method: as §1
[12] = test system: Mammalian orthoreovirus 1; experiment: Minimum inhibitory concentration required to reduce reo virus type 1 induced cytopathogenicity by 50%; assay type: functional
[13] = organism: Oryctolagus cuniculus; experiment: Minimum cytotoxic concentration required to cause a microscopically detectable alteration of normal cell morphology in primary rabbit kidney cells; assay type: functional; summary of the method: as §1
[14] = test system: Vesicular stomatitis virus; experiment: Minimum inhibitory concentration required to reduce vesicular stomatitis virus (VSV) induced cytopathogenicity by 50%; assay type: functional
[15] = test system: L1210; experiment: Minimum inhibitory concentration required to reduce incorporation of [5-3H]-Urd into TCA-insoluble material from murine leukemia L1210 cells; assay type: functional; conditions: Mus musculus
Summary of the method: (§3)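 Murine L1210 leukemia cells were exposed to compound and incorporation of [4,5-3H]leucine (protein) or [5-3H]Urd (RNA) into TCA-insoluble material was measured. MIC50 is the concentration reducing incorporation by 50%. Values are averages of at least three separate experiments.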

[16] = test system: Coxsackievirus B4; experiment: Minimum inhibitory concentration required to reduce Coxsackie virus type B-4-induced cytopathogenicity by 50%; assay type: functional
[17] = test system: L1210; experiment: Minimum inhibitory concentration required to reduce incorporation of [4,5-3H]leucine into TCA-insoluble material from murine leukemia L1210 cells; assay type: functional; conditions: Mus musculus; summary of the method: as §3

| SMILES | MTC [1] | MIC50 [2] | MIC50 [3] | MIC50 [4] | MIC50 [5] | MIC50 [6] | MIC50 [7] | MIC50 [8] | MIC50 [9] | MIC50 [10] | MTC [11] | MIC50 [12] | MTC [13] | MIC50 [14] | MIC50 [15] | MIC50 ([16]; Enterovirus B, read-out: MIC50) | MIC50 [17] | MIC50 [16] |
| --- | --- | --- | --- | --- | --- | --- | --- | --- | --- | --- | --- | --- | --- | --- | --- | --- | --- | --- |
| NC(=O)c1cn([C@H]2C[C@H](O)[C@@H](CO)O2)c2ncnc(N)c12 | 10 µg/mL | > 10 µg/mL | > 10 µg/mL | 1 µg/mL (≈ 3.41 µM) | > 10 µg/mL | 2 µg/mL (≈ 6.82 µM) | 1.21 µg/mL (≈ 4.13 µM) | 1 µg/mL (≈ 3.41 µM) | 16 µg/mL (≈ 54.6 µM) | > 10 µg/mL | 10 µg/mL | > 10 µg/mL | 10 µg/mL | 2 µg/mL (≈ 6.82 µM) |  |  |  |  |
| Nc1ncnc2c(C3OC(CO)CC3O)n[nH]c12 (configuration not stated) | >400 µg/mL | > 400 µg/mL | 100 µg/mL (≈ 398 µM) |  | > 400 µg/mL | > 400 µg/mL | > 1000 µg/mL | > 400 µg/mL | > 1000 µg/mL | > 400 µg/mL | >400 µg/mL | > 400 µg/mL | >400 µg/mL | > 400 µg/mL | > 1000 µg/mL | > 400 µg/mL | > 1000 µg/mL |  |
| Nc1ncnc2c1ccn2[C@@H]1O[C@H](CO)[C@@H](O)[C@H]1O [TUBERCIDIN] | 0.4 µg/mL | 0.07 µg/mL (≈ 0.263 µM) | 0.3 µg/mL (≈ 1.13 µM) | 0.1 µg/mL (≈ 0.376 µM) | 0.2 µg/mL (≈ 0.751 µM) | 0.1 µg/mL (≈ 0.376 µM) | 0.04 µg/mL (≈ 0.15 µM) | 0.01 µg/mL (≈ 0.0376 µM) | 5.4 µg/mL (≈ 20.3 µM) | 0.02 µg/mL (≈ 0.0751 µM) | 0.4 µg/mL | 0.04 µg/mL (≈ 0.15 µM) | 0.4 µg/mL | 0.02 µg/mL (≈ 0.0751 µM) | 0.29 µg/mL (≈ 1.09 µM) | 0.07 µg/mL (≈ 0.263 µM) | 0.173 µg/mL (≈ 0.65 µM) | 0.07 µg/mL (≈ 0.263 µM) |
| N#Cc1cn([C@H]2C[C@H](O)[C@@H](CO)O2)c2ncnc(N)c12 | 4 µg/mL | > 1 µg/mL | 0.5 µg/mL (≈ 1.82 µM) | 0.3 µg/mL (≈ 1.09 µM) | > 1 µg/mL | > 1 µg/mL | 0.109 µg/mL (≈ 0.396 µM) | 0.08 µg/mL (≈ 0.291 µM) | 10 µg/mL (≈ 36.3 µM) | > 4 µg/mL | 1 µg/mL | > 1 µg/mL | 4 µg/mL | 0.5 µg/mL (≈ 1.82 µM) | 0.34 µg/mL (≈ 1.24 µM) |  | 0.265 µg/mL (≈ 0.963 µM) |  |
| NC(=O)c1cn([C@@H]2O[C@H](CO)[C@@H](O)[C@H]2O)c2ncnc(N)c12 [SANGIVAMYCIN] | 0.4 µg/mL | 0.02 µg/mL (≈ 0.0647 µM) |  | 0.07 µg/mL (≈ 0.226 µM) | > 0.4 µg/mL | 0.07 µg/mL (≈ 0.226 µM) | 0.019 µg/mL (≈ 0.0614 µM) | 0.04 µg/mL (≈ 0.129 µM) | > 100 µg/mL | 0.07 µg/mL (≈ 0.226 µM) | 0.4 µg/mL | > 0.4 µg/mL | 1 µg/mL | 0.02 µg/mL (≈ 0.0647 µM) |  |  | 0.014 µg/mL (≈ 0.0453 µM) |  |
| NC(=O)c1ncn([C@@H]2O[C@H](CO)[C@@H](O)[C@H]2O)n1 [RIBAVIRIN] | >400 µg/mL | 50 µg/mL (≈ 205 µM) | 30 µg/mL (≈ 123 µM) | > 400 µg/mL | 65 µg/mL (≈ 266 µM) | > 400 µg/mL |  | 4 µg/mL (≈ 16.4 µM) |  | 20 µg/mL (≈ 81.9 µM) | >400 µg/mL | 75 µg/mL (≈ 307 µM) | >400 µg/mL | 300 µg/mL (≈ 1230 µM) |  | 40 µg/mL (≈ 164 µM) |  | 70 µg/mL (≈ 287 µM) |
| Nc1ncnc2c1ccn2[C@@H]1O[C@H](CO)[C@H](O)[C@H]1O | 4 µg/mL | > 40 µg/mL | > 40 µg/mL | 0.07 µg/mL (≈ 0.263 µM) | > 40 µg/mL | 0.2 µg/mL (≈ 0.751 µM) | 0.248 µg/mL (≈ 0.931 µM) | > 4 µg/mL | 6.7 µg/mL (≈ 25.2 µM) | > 4 µg/mL | 40 µg/mL | > 40 µg/mL | 10 µg/mL | > 10 µg/mL |  |  |  |  |
| Nc1ncnc2c1ccn2C1OC(CO)CC1O (configuration not stated) | 40 µg/mL | 20 µg/mL (≈ 79.9 µM) | > 100 µg/mL | > 10 µg/mL | > 100 µg/mL | > 10 µg/mL | 0.38 µg/mL (≈ 1.52 µM) | 20 µg/mL (≈ 79.9 µM) | 90 µg/mL (≈ 360 µM) | 2 µg/mL (≈ 7.99 µM) | 100 µg/mL | 10 µg/mL (≈ 40 µM) | 10 µg/mL | > 10 µg/mL | 3.2 µg/mL (≈ 12.8 µM) |  | 2.08 µg/mL (≈ 8.31 µM) |  |
